Screening data: PubChem, several laboratories
GSTO1 inh: GSTO1 inhibition, counter-screen for RBBP9 inhibitors | recombinant GSTO1, activity-based probe fluorescence polarization | P78417 | inhibition, % at 5.96 µM | hit rate 1.1% among 300,000;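 active means inhibition above the campaign mean inhibition plus 3 SD, cut at about 35% in these data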;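 further: 0% = GSTO1-1 with DMSO and 100% = wells lacking GSTO1-1 enzyme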
Target sequence (P78417 whole entry, looked up): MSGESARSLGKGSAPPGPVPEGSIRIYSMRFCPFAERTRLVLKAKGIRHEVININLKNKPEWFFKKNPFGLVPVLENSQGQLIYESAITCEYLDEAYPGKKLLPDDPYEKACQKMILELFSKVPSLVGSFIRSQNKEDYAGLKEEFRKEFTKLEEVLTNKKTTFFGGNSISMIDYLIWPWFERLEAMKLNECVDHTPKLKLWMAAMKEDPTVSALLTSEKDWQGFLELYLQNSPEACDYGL
HKDC1 inhibitor: HKDC1 (human) hexokinase inhibition; recombinant HKDC1, G6PDH/diaphorase resazurin coupled fluorescence; Q2TB90; inhibition, % at 20 µM; hit rate 0.16% among 340,000;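 active means inhibition above about 35% when tested at 20 µM, limit read from the data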;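 further: plate controls were DMSO wells with enzyme for no effect and DMSO wells lacking enzyme for full effect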
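System: Recombinant HKDC1 hexokinase | Amount: HKDC1 at 5 µg/mL | Reagent: Glucose with 1 mM ATP | Doses: Single 20 µM dose | Incubation: Reaction time 90 min, room temperature, protected from light | Signal: Coupled resazurin fluorescence, excitation 525 nm, emission 613 nm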
Fh CTSL1 inh: blocks F. hepatica cathepsin L1 in PFM18AAP counter-screen. recombinant F. hepatica cathepsin L1, Z-Leu-Arg-MCA fluorescence. inhibition, % at 5.96 µM. hit rate 0.49% among 300,000;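 active means inhibition above the mean of all tested compounds plus 3 SD, set per screening campaign, cut at about 17% in these data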;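 further: 0% = plate median of test compound wells and 100% = 1 µM Z-Phe-Ala-diazomethylketone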
PAD4 FP inh: blocks human protein arginine deiminase 4 | Q9UM07 | recombinant PAD4, RCA probe fluorescence polarization | inhibition, % at 6.36 µM | hit rate 0.41% among 330,000;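 active means percent inhibition above a cutoff equal to the mean of all tested compounds plus 3 SD, cut at about 15% in these data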;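 further: 0% = PAD4 with RCA probe and DMSO and 100% = probe without PAD4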
UCH37 DUB inh: human UCH37 deubiquitinating enzyme inhibition | purified proteasome/UCH37, Ub-AMC cleavage fluorescence | inhibition, % (concentration not given with the values) | hit rate 0.33% among 330,000;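 active means mean inhibition over replicate wells above about 20%, limit read from the data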;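 further: 0% = compound-free wells with enzyme and 100% = wells lacking proteasome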
Target sequence (Q9Y5K5 whole entry, looked up): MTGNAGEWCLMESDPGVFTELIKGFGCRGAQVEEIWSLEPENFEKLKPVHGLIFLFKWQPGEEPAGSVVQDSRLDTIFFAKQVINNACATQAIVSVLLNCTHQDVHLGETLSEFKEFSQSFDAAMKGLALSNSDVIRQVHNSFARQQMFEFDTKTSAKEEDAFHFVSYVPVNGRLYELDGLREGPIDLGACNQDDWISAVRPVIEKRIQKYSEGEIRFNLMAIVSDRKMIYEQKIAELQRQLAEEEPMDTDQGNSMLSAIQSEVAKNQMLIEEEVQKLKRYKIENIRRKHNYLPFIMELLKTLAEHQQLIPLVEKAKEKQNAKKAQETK
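System: Proteasome-associated human UCH37 deubiquitinase; Input: 0.15 nM proteasome in added enzyme buffer; Also added: Ub-AMC substrate from 1 µM stock; Incubation: 30 min compound-proteasome preincubation then 25 min substrate reaction, room temperature; Detection: fluorescence, ex 355 nm, em 460 nm; Read-out: % inhibition of Ub-AMC cleavage fluorescence; Benchmarks: no-proteasome and no-compound wells.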
TDP2 inh: blocks human TDP2 phosphodiesterase activity. O95551. recombinant TDP2, T5PNP hydrolysis, p-nitrophenol absorbance 415 nm. inhibition, % at 12.8 µM. hit rate 0.34% among 370,000. AID 720702;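 active means inhibition above the mean of all tested compounds plus 3 SD, set per campaign, cut at about 25% in these data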;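 further: 0% = DMSO with enzyme and 100% = buffer with substrate but no TDP2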
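Assay system: Recombinant human TDP2 | Quantity: 120 nM TDP2 per well | Incubation: 2 h at 37 °C | Signal: Epi absorbance | Evaluation: Percent inhibition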
GSTO1 inh conf: GSTO1 (human) inhibition, confirmation | recombinant GSTO1, probe fluorescence polarization | shares compounds with GSTO1 inh | hit rate 54% among 2,400 | inhibition, % at 5.96 µM | AID 2176;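 active means inhibition above the primary screen's cutoff, its mean inhibition plus 3 SD, cut at about 35% in these data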;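 further: loss of polarization as inhibitors block binding of rhodamine sulfonate ester activity probe; 0% = GSTO1 with DMSO and 100% = wells lacking GSTO1 enzyme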
GSTO1 recomb ABPP: blocks recombinant human glutathione S-transferase omega 1; hit rate 30% among 130; shares compounds with GSTO1 inh; inhibition, % at 1 µM; recombinant GSTO1, gel ABPP SE-Rh probe fluorescence;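 active means inhibition of the enzyme GSTO1 above about 75%, limit read from the data; inactive means inhibition below that limit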
* = called active by the depositor; x = not tested or not shown. Shown are actives, neighbours in structure and some others; about 1.6% of the full set was active somewhere.

SMILES	GSTO1 inh	HKDC1 inhibitor	Fh CTSL1 inh	PAD4 FP inh	UCH37 DUB inh	TDP2 inh	GSTO1 inh conf	others
C(=C\CSc1nnnn1-c1ccccc1)/CSc1nnnn1-c1ccccc1	3	2	0	1	-1	2	x
CC(=O)NN1C(=O)/C(=C/c2ccc(Br)o2)SC1=S	64*	-6	-1	-32	8	3	78*
Cc1ccc(C=Nc2sc3c(c2C#N)CCC3)o1	x	x	x	x	5	x	x
CCN1C(=O)C2(C(C#N)=C(N)Oc3c2c(C)nn3-c2ccccc2)c2ccccc21 (centres undefined)	39*	7	1	-4	1	x	10
COc1ccc(-c2csc(/C(C#N)=C\c3ccc(O)c([N+](=O)[O-])c3)n2)cc1OC	16	17	1	-1	21*	24	x
COc1ccc(NC(=O)CSCc2cc(=O)n3nc(C4CC4)sc3n2)cc1	38*	0	-1	1	5	7	18
NC(=O)NN=C1CCS(=O)(=O)c2ccc(F)cc21	x	x	x	x	1	x	x
COCCN=c1scc(-c2cccs2)n1N=Cc1ccc(O)c(O)c1O	x	x	x	x	2	x	x
CCn1c(=O)oc2cc(NC(=O)CCl)ccc21	88*	-4	7	0	1	-1	92*
CCOC(=O)c1csc(NN=C2CCCc3ccccc32)n1	x	x	x	x	1	x	x
NC(=O)C1CCN(c2ccc3c(c2)S(=O)(=O)c2ccccc2C3=O)CC1	-8	0	-1	-1	2	0	x
C(=NNc1nc2ccccc2s1)c1cccs1	x	x	x	x	4	x	x
O=C(NN=Cc1ccc(OC(=O)c2ccccc2Br)cc1)c1ccccn1	x	x	x	x	-9	x	x
Cc1ccc(NC(=O)c2cc(CC(C)C)nc3ccccc23)cc1	42*	6	-23	-3	0	-16	4
CN(C)S(=O)(=O)c1ccc(C(=O)NCC(=O)NN=Cc2ccccc2)cc1	x	x	x	x	2	x	x
Cc1ccc(S(=O)(=O)N(C)CC(=O)Nc2ccc(C)cn2)cc1	5	-5	-2	1	2	0	x
CCCC[n+]1c(C)sc2cc(OC)ccc21	1	-6	-2	14	-1	9	x
CC(CC(=O)Nc1ccc(F)cc1)=NNC(=O)c1ccccn1	x	x	x	x	3	x	x
Cn1c(=O)c2ccccc2n2c(CCl)nnc12	80*	6	28*	3	3	-4	86*	GSTO1 recomb ABPP=49
N=C1CCC(=N)c2c1c(O)c1ccccc1c2O	77*	26	19*	43*	x	x	77*
Oc1oc(-c2ccccc2)nc1C=NCc1ccncc1	-5	3	36*	-2	16	7	x
Cc1ccc(NC(=O)Cc2nc(CCl)cs2)cc1	58*	9	-1	-3	5	-6	95*	GSTO1 recomb ABPP=87*
CC(=O)Oc1ccc(OC(C)=O)c(SCCCCCN2CCOCC2)c1	79*	11	-17	-7	3	4	6
CC1(C)CC(=O)C(C=NCCc2ccc(S(N)(=O)=O)cc2)=C(O)C1	41*	-3	-1	-3	3	-2	5
Cc1cccc(N(Cc2cc(=O)[nH]c3ccccc23)C(=O)CCl)c1	90*	26	6	14	x	-2	91*	GSTO1 recomb ABPP=76*
SMILES	GSTO1 inh	HKDC1 inhibitor	Fh CTSL1 inh	PAD4 FP inh	UCH37 DUB inh	TDP2 inh	GSTO1 inh conf	others
COCCCn1c(=C(C#N)C(=O)NC(C)C)sc(=Cc2ccccc2OC(F)F)c1=O	x	x	x	x	-12	x	x
COc1ccc(C2CC(c3cccs3)=NN2S(C)(=O)=O)cc1OC (centres undefined)	4	-2	-1	-2	0	6	x
Cc1ccc(C=NN2CCN(Cc3cccc4ccccc34)CC2)o1	x	x	x	x	2	x	x
O=C(O)c1ccc(N=Nc2c(O)ccc3ncccc23)cc1	60*	16	7	-8	x	5	41*
CC(C)C1=CC2=CCC3C(C)(C(=O)O)CCCC3(C)C2CC1 (centres undefined) (tested in a mixture with another compound)	39*	x	7	6	x	x	34
Cc1ccc(N/N=C2\CC(=O)c3ccccc32)cc1Cl	48*	x	-7	0	x	x	26
O=C(CCl)Nc1ccccc1C(=O)c1ccccc1	82*	4	11	2	2	-2	98*
CC1(OC(=O)C2CCCC2)C(=O)C=C2C=C(c3ccsc3)N(C3CC3)C=C2C1=O (centres undefined)	47*	21	1	7	1	16	4
CN1CCN(C2=C(Cl)C(=O)C(c3cnc(N4CCCCC4)s3)=C(Cl)C2=O)CC1	84*	55*	-1	23*	-22	x	19
COc1ccc(C=NNC(=O)c2ccc3nc[nH]c3c2)cc1	x	x	x	x	3	x	x
COc1ccccc1/C=C/C=Nn1c(-c2ccc(F)cc2)n[nH]c1=S	x	x	x	x	4	x	x
CN1CCc2cccc3c2[C@@H]1Cc1ccc(O)c(O)c1-3	94*	10	1	-2	-3	x	13
CC(NC(=O)COC(=O)c1cc(NS(=O)(=O)c2ccc(Cl)c([N+](=O)[O-])c2)ccc1O)C1CC2CCC1C2 (centres undefined)	46*	4	2	1	7	11	40*
Cc1nn(Cc2ccc(Cl)cc2Cl)c(C)c1NC(=O)CCl	97*	1	13	-4	6	-4	97*
Fc1ccccc1-c1csc(=Nc2cccnc2)n1CCCn1ccnc1	41*	0	1	-4	5	-4	5
CON=CC(=NNc1ccc(OC)cc1)C(=O)c1ccc(OC)cc1	x	x	x	x	3	x	x
COc1ccc2cc(CCNC(=O)c3ccc4c(c3)OCO4)c(=O)[nH]c2c1	5	3	1	-3	5	-9	x
O=C(NN=Cc1ccc[nH]1)c1cc(-c2ccc(Cl)cc2)nc2ccccc12	x	x	x	x	3	x	x
COc1cc(/C=C2\SC(N)=NC2=O)cc(Br)c1O	61*	13	10	-6	10	-6	66*
CCOc1ccc(N=CC2=C(O)CC(C)(C)CC2=O)cc1	10	-2	3	4	10	6	x
CCOc1cc(N2CCOCC2)c(OCC)cc1NC(=O)COC(=O)c1ccccc1OC(F)F	x	-6	x	x	0	-10	x
COC(=O)CCCC1=CC2=C(c3ccccc3)C(=O)C(C)(OC(=O)C3CCCC3)C(=O)C2=CN1CCCCO (centres undefined)	45*	13	15	-12	6	16	19
